# TRPC4 inh: blocks the mouse TRPC4 cation channel. Q9QUQ5. HEK293 TRPC4beta/mu-opioid, DAMGO-evoked Fluo4 calcium flux; hits give low values. B-score at 10 µM. hit rate 0.39% among 300,000. AID 2247;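 active = B-score over 3 SD under the library average, no early fluorescence shift, positive overall ratio signal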
#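 Assay system: Stable TRPC4beta/mu-opioid receptor HEK293 cells | Reagent: DAMGO in two steps, submaximal then maximal | Compound dosing: Single concentration per test compound | Signal: Fluo4 Ca2+ flux fluorescence | Evaluation: Per-well B score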
# TRPC6 act: mouse TRPC6 channel activation; Q61143; HEK293-TRPC6 membrane potential dye fluorescence; hits give high values; B-score at 10 µM; hit rate 0.13% among 310,000;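 active = B-score of the integrated fluorescence ratio above library mean plus 3 SD, and starting fluorescence ratio within library mean plus 5 SD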;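 also: higher score means more depolarization so channel activation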
# Target sequence (Q61143 whole entry, looked up): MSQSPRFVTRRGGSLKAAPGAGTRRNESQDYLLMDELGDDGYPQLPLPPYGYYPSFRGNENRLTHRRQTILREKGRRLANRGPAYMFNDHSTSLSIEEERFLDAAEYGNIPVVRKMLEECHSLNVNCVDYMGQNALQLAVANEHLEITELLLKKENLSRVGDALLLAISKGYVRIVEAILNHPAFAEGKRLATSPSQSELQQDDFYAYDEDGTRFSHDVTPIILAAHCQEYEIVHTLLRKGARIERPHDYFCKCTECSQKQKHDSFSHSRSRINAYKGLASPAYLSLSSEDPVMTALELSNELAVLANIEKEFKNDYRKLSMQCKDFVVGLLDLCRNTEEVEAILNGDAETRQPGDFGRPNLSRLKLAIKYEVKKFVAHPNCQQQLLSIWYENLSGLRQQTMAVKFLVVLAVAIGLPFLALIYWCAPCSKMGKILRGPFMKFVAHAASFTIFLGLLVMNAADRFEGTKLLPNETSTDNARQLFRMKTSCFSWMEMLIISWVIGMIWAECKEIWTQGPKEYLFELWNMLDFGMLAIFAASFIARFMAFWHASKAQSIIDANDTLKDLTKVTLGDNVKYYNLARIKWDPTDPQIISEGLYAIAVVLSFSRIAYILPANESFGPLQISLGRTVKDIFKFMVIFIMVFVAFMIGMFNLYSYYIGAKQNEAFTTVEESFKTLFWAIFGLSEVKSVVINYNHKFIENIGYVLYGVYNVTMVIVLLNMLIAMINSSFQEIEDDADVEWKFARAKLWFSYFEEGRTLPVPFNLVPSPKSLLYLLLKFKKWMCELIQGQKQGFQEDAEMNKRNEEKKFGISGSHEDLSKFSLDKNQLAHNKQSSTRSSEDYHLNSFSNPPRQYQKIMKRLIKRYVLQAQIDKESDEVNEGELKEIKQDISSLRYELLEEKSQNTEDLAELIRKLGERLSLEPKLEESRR
# TRPC4 PAM: allosterically enhances the mouse TRPC4 cation channel. Q9QUQ5. HEK293 TRPC4beta/mu-opioid, DAMGO EC20, Fluo-4 Ca2+ flux; hits give high values. B-score at 10 µM. hit rate 0.42% among 310,000;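 active = B-score of calcium response area above 5 SD of library B-scores, with initial fluorescence ratio within 5 SD of library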;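 also: B-score of integrated fluorescence ratio over time as area under calcium response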
# Kir21 block: Kir2.1 (mouse) channel inhibition; P35561; HEK293-Kir2.1, FluxOR thallium flux fluorescence; hits give low values; B-score at 10 µM; hit rate 0.85% among 310,000; AID 1672;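 active = fluorescence ratio B-score at or below minus 3 SD of library scores, with starting-brightness B-score within 2 SD, cut at about -4.2 in these data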;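 also: channel flux triggered by added potassium and thallium sulfate stimulus; B-score of peak minus minimum fluorescence over baseline after thallium stimulus; more negative B-score means stronger Kir2.1 block with less thallium influx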
# TRPC4 act: opens the mouse TRPC4 cation channel | HEK293 TRPC4beta/mu-opioid, Fluo4 calcium fluorescence; hits give high values | AID 2237 | B-score at 10 µM | hit rate 0.49% among 310,000 | Q9QUQ5;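 active = B-score above 5 SD of library B-scores, and initial fluorescence ratio not above library mean plus 5 SD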;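 also: positive B-score marks a calcium rise read as TRPC4 activation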
#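 Incubation: 45 min room-temperature Fluo4 loading, 110 s read / System: HEK293 cells stably co-expressing mouse TRPC4beta and mu-opioid receptor / Signal: Fluo4 fluorescence, kinetic / Control set: buffer (low) and maximal DAMGO (high) / Measure: integrated baseline-normalised fluorescence ratio, converted to per-well B score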
# TRPC6 inh: inhibitors of mouse TRPC6 channel | HEK293-TRPC6, membrane potential dye, ACh-evoked depolarization; hits give low values | hit rate 1.1% among 310,000 | B-score at 10 µM | Q61143;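 active = B-score under library mean minus 3 SD, initial fluorescence not abnormally high, positive integrated signal ratio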;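 also: B-score derived from integrated fluorescence ratio over the kinetic read; more negative B-score means stronger inhibition of depolarization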
# Numbers without * were called inactive; i = inactive. Shown are actives, neighbours in structure and some others; about 2.9% of the full set was active somewhere.
SMILES,TRPC4 inh,TRPC6 act,TRPC4 PAM,Kir21 block,TRPC4 act,TRPC6 inh
CCCCCCCCC1=NCCc2c1[nH]c1ccccc21,i,i,i,-7.81*,i,i
Cc1ccc2[nH]c3c(=O)n(CCc4cnc[nH]4)cnc3c2c1,i,i,i,0.73,211*,i
COc1ccc(CNCCC(c2ccccc2)C2CCOC(C)(C)C2)cc1 (configuration not stated),i,i,i,-2.48,60*,i
Nc1ccc(Oc2ccccc2-c2ccccc2)cc1,i,i,14*,-0.04,i,i
O=C(COC(=O)c1c(F)cccc1Cl)NC1CCCC1,i,i,i,-0.2,i,i
Cc1ccccc1S(=O)(=O)Cc1ccc(C(=O)NCc2ccc(F)cc2)o1,i,i,i,-2.17,i,i
CC1CCCC(C)N1C(=O)CSCc1ccc(Cl)cc1 (configuration not stated),i,i,i,-4.94*,i,i
CN(Cc1ccccc1)C(=O)CCC1CCN(S(=O)(=O)N(C)C)CC1,i,i,i,-0.18,i,i
CCN(CC(=O)Nc1c(F)cccc1F)C(=O)Cc1csc(-c2ccc(OC)c(OC)c2)n1,i,i,i,0.2,i,i
CC(C)Oc1ccc(/C=N/NC(=O)c2nnn(-c3nonc3N)c2CN(C)c2ccccc2)cc1,i,i,i,0.87,i,i
CC(=O)c1ccc(NC(=O)CCCN2C(=O)C(c3ccccc3)Oc3cccnc32)cc1 (configuration not stated),i,i,i,-4.25*,i,i
Cc1cc(/C=C2\SC(=S)NC2=O)c(C)n1-c1ccccc1,i,i,i,1.43,i,i
Cc1ccc(SCCOCCN2CCc3ccccc3C2)cc1,i,i,i,-4.62*,i,i
CCCCc1c(O)nc(SCC(=O)O)[nH]c1=O,i,i,i,1.25,i,i
CCCN1C(=O)c2[nH]nc(-c3cc(Cl)c(C)cc3O)c2C1c1ccc(O)c(OC)c1 (configuration not stated),i,i,11*,1.65,i,i
Cc1ccc(CNC(=O)c2ccc(N3CCc4ccccc43)c([N+](=O)[O-])c2)cc1,i,i,i,-6.53*,i,i
Cc1cc(-c2ccc(C)c(S(=O)(=O)NCCCN3CCCCCC3)c2)on1,i,i,10*,0.65,i,i
Cc1c(Cl)cccc1NC(=O)CN(C1CCCCC1)S(C)(=O)=O,i,i,i,-0.05,i,i
COc1ccc(CCNC/C=C/c2ccccc2)cc1,i,i,i,-8.37*,106*,i
COc1ccccc1CNC(=O)C12CC3CC(CC(C3)C1)C2,i,i,i,1.07,i,i
NS(=O)(=O)c1ccc(CCNC/C=C/c2ccccc2)cc1,i,i,i,0.58,i,i
COc1ccc(-n2cccc2/C=C/[N+](=O)[O-])cc1,i,i,i,-4.76*,i,i
CCOC(=O)/C=C/c1ccc2c(c1)S(=O)(=O)N(c1cccc(OC)c1)[C@H]2CC(=O)OCC,i,i,i,-0.95,i,i
O=C(NCCNC1CCC(c2ccccc2)CC1)c1cccs1 (configuration not stated),i,i,i,-2.72,158*,i
CC(C)C1=Nc2cccc3cccc(c23)N1,-6*,i,i,-0.73,i,i
CC1CCc2nn(CC(=O)NCCCN3CCCC3=O)cc2C1 (configuration not stated),i,i,i,-1.42,i,i
CN(C)CCSc1nc(-c2ccccc2)nc2c1CCCC2,i,i,20*,-0.84,68*,i

# High-throughput results deposited in PubChem BioAssay by Johns Hopkins Ion Channel Center.
